Experimental data taken from the RNAGym collection of RNA variant scans (doi:10.1126/science.aae0568).
Fewer inactive variants are shown than the library holds.

B1: tRNA (parent)
chain: GUUCCGUUGGCGUAAUGGUAACGCGUCUCCCUCCUAAGGAGAAGACUGCGGGUUCGAGUCCCGUACGGAACG

Variants of: B1
Assay: yeast fitness relative to wild type (ratio to wild type); higher = fitter; tRNA-Arg(CCU), competitive growth, 37 C, YPD
Procedure, shortened: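 Variants of the tRNA-Arg(CCU) gene, chemically synthesised with a 3% per-site mutation rate at 69 sites, were placed at the native genomic locus in Saccharomyces cerevisiae. The pooled strains were competed in YPD at 37°C for 24 hours in six parallel replicates. Gene amplicons from the start population and from each end population were read by 100-nucleotide paired-end sequencing. Darwinian fitness relative to wild type came from changes in genotype frequencies; genotypes needed ≥ 100 starting reads, and estimates < 0.5 were set to 0.5.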

Question: For GUUCCGUUGGCGUAAUGGUAACGCGUCUCCCUCCUAAGGAGAAGACUGCGAGUUCGAGUCACGUACGCAACG, which yeast fitness is on record?
Answer: ≤ 0.5

Question: Which yeast fitness does the source give for GUUCCGUUGGCGUAAUGGUAACGCGUCUCCCUCCUAAGGAGAAGACUGUGGGUUCGAGUCCCGAACGGUACG here?
Answer: 0.558

Question: For GUUCCGUUGGCGUAAUGGUAACGCGUCUCCCUCCUAAGGAGAAGACUGCCGGUUGGAGUACCGUACGGAACG, which yeast fitness is on record?
Answer: 0.63

Question: Which yeast fitness does the source give for GUUCCGUUGGCGUAAUGGUAACGCGUCUCCCUCCUAAGGAGAAGACUGUGGGUGCGAGUCCCGUACGGAACG here?
Answer: 0.562

Question: For GUUCCGUUGGCGUAAUGGUAACGCGUCUCCCUCCUAAGGAGAAGACUGCCGAUUCGAGUCCCGUACGGAACG, which yeast fitness is on record?
Answer: 0.607

Question: With GUUCCGUUGGCGUAAUGGUAACGCGUCUCCCUCCUAAGGAGAAGACUGCGAGUUCGUGUCCCGUUCGAAUCG as the variant, how does the yeast fitness read?
Answer: ≤ 0.5

Question: For GUUCCGUUGGCGUAAUGGUAACGCGUCUCCCUCCUAAGGAGAAGACUGCAGGUUCGAGUCCCGUGCGGAACG, which yeast fitness is on record?
Answer: 1.03

Question: Which yeast fitness does the source give for GUUCCGUUGGCGUAAUGGUAACGCGUCUCCCUCCUAAGGAGAAGACUGCAGGUUCGAGUCCCGUCCGGAACG here?
Answer: 0.887

Question: With GUUCCGUUGGCGUAAUGGUAACGCGUCUCCCUCCUAAGGAGAAGACUGCCGGUUCAAGUCCCGUACGGAACG as the variant, how does the yeast fitness read?
Answer: 0.635

Question: Which yeast fitness does the source give for GUUCCGUUGGCGUAAUGGUAACGCGUCUCCCUCCUAAGGAGAAGACUGCGAGUUCGAGUGCCGUCCGGAACG here?
Answer: ≤ 0.5

Question: Which yeast fitness does the source give for GUUCCGUUGGCGUAAUGGUAACGCGUCUCCCUCCUAAGGAGAAGACUGCAGGUUCGCGUCCCGUACGGAACG here?
Answer: 0.611

Question: With GUUCCGUUGGCGUAAUGGUAACGCGUCUCCCUCCUAAGGAGAAGACUGCAGGUGCGAGUCCCGUACGGAACG as the variant, how does the yeast fitness read?
Answer: 0.559

Question: Which yeast fitness does the source give for GUUCCGUUGGCGUAAUGGUAACGCGUCUCCCUCCUAAGGAGAAGACUGUGGGUUCGAGCCCGGUACGGAACG here?
Answer: 0.503

Question: For GUUCCGUUGGCGUAAUGGUAACGCGUCUCCCUCCUAAGGAGAAGACUGCAGGUUCGACUCCCGUAUGGAACG, which yeast fitness is on record?
Answer: 0.649

Question: Which yeast fitness does the source give for GUUCCGUUGGCGUAAUGGUAACGCGUCUCCCUCCUAAGGAGAAGACUGCGAGUUCGAGUCCCGUUCGGCACG here?
Answer: ≤ 0.5

Question: Which yeast fitness does the source give for GUUCCGUUGGCGUAAUGGUAACGCGUCUCCCUCCUAAGGAGAAGACUGCAGGUUCGAGUCUCGUACGGAACG here?
Answer: 0.863

Question: Which yeast fitness does the source give for GUUCCGUUGGCGUAAUGGUAACGCGUCUCCCUCCUAAGGAGAAGACUGCGAGUUCGAGUCUCGUGCGGCACG here?
Answer: 1.07

Question: For GUUCCGUUGGCGUAAUGGUAACGCGUCUCCCUCCUAAGGAGAAGACUGUGGGUAGGAGUCCCGUACGGAACG, which yeast fitness is on record?
Answer: ≤ 0.5

Question: For GUUCCGUUGGCGUAAUGGUAACGCGUCUCCCUCCUAAGGAGAAGACUGUGGGUUCGAGUCCCGUACGAAACG, which yeast fitness is on record?
Answer: 0.85

Question: For GUUCCGUUGGCGUAAUGGUAACGCGUCUCCCUCCUAAGGAGAAGACUGUGGGUUCGAGUCCCGUACGUAACG, which yeast fitness is on record?
Answer: 0.976

Question: Which yeast fitness does the source give for GUUCCGUUGGCGUAAUGGUAACGCGUCUCCCUCCUAAGGAGAAGACUGCAGGUUUGAGUCCCGUACCGAACG here?
Answer: 0.563

Question: For GUUCCGUUGGCGUAAUGGUAACGCGUCUCCCUCCUAAGGAGAAGACUGUGGGUUCGACUCCGGUACGGCACG, which yeast fitness is on record?
Answer: 0.559

Question: For GUUCCGUUGGCGUAAUGGUAACGCGUCUCCCUCCUAAGGAGAAGACUGCCGGUCCGAGUCCCGUACGGAACG, which yeast fitness is on record?
Answer: 0.635

Question: Which yeast fitness does the source give for GUUCCGUUGGCGUAAUGGUAACGCGUCUCCCUCCUAAGGAGAAGACUGCAGGUUCGCGUCCCGUAUGGAACG here?
Answer: ≤ 0.5

Question: With GUUCCGUUGGCGUAAUGGUAACGCGUCUCCCUCCUAAGGAGAAGACUGCAGGUUCGAGUCCCGUACGGCACG as the variant, how does the yeast fitness read?
Answer: 0.74

Question: Which yeast fitness does the source give for GUUCCGUUGGCGUAAUGGUAACGCGUCUCCCUCCUAAGGAGAAGACUGUGGGUUCGAGGUCCGUACGGAACG here?
Answer: ≤ 0.5

Question: For GUUCCGUUGGCGUAAUGGUAACGCGUCUCCCUCCUAAGGAGAAGACUGUGGGAUCGAGUCCCGUACGAAACG, which yeast fitness is on record?
Answer: ≤ 0.5

Question: Which yeast fitness does the source give for GUUCCGUUGGCGUAAUGGUAACGCGUCUCCCUCCUAAGGAGAAGACUGUGGGUCCGAGUCCCGUACGGACCG here?
Answer: 0.617

Question: Which yeast fitness does the source give for GUUCCGUUGGCGUAAUGGUAACGCGUCUCCCUCCUAAGGAGAAGACUGCCGGUACGAGUCACGUACGGAACG here?
Answer: 0.676

Question: For GUUCCGUUGGCGUAAUGGUAACGCGUCUCCCUCCUAAGGAGAAGACUGCGAGUUCGAGUUCCGUACAGAACG, which yeast fitness is on record?
Answer: 0.567

Question: For GUUCCGUUGGCGUAAUGGUAACGCGUCUCCCUCCUAAGGAGAAGACUGCCGGUUCGAGUCCCGUACGCAACG, which yeast fitness is on record?
Answer: 0.715

Question: With GUUCCGUUGGCGUAAUGGUAACGCGUCUCCCUCCUAAGGAGAAGACUGUGGGUUCGAGUCCGGUACGGAACG as the variant, how does the yeast fitness read?
Answer: 0.704

Question: Which yeast fitness does the source give for GUUCCGUUGGCGUAAUGGUAACGCGUCUCCCUCCUAAGGAGAAGACUGUGGGUUCGAGUCUCGUACGGAACG here?
Answer: 0.814

Question: For GUUCCGUUGGCGUAAUGGUAACGCGUCUCCCUCCUAAGGAGAAGACUGCAGGUUCGAGUCCCGUACGGACCG, which yeast fitness is on record?
Answer: 0.823

Question: Which yeast fitness does the source give for GUUCCGUUGGCGUAAUGGUAACGCGUCUCCCUCCUAAGGAGAAGACUGCAGGUUCGAGACCCGUACCGAACG here?
Answer: ≤ 0.5

Question: With GUUCCGUUGGCGUAAUGGUAACGCGUCUCCCUCCUAAGGAGAAGACUGCGAGUUCGAGUUCCGUACGAAACG as the variant, how does the yeast fitness read?
Answer: ≤ 0.5

Question: Which yeast fitness does the source give for GUUCCGUUGGCGUAAUGGUAACGCGUCUCCCUCCUAAGGAGAAGACUGCAGGAUCGAGUCUCGUACGGAACG here?
Answer: 0.532

Question: Which yeast fitness does the source give for GUUCCGUUGGCGUAAUGGUAACGCGUCUCCCUCCUAAGGAGAAGACUGCAGGUUCGAGUCCCCUACGGAACG here?
Answer: 0.737
